Values after ≈ are worked out from the molar mass of the structure shown. Active and inactive are the calls of the source. The rule behind the calls is not given here.
Experiments:
Micrococcus luteus [1] = experiment: Antibacterial activity against Micrococcus luteus after 24 hrs by twofold serial dilution method; type: functional
Outline: (§1)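 Bacteria grown in Mueller Hinton broth for 24 h at 37 °C and diluted to about 10^4 CFU/ml. Compound in 2% DMSO was serially diluted two-fold (1000 to 15.62 µg/ml) in medium in 96-well plates and inoculated. Plates were incubated 24 h at 37 °C. 5 µl of broth was spotted onto MHA, and MIC was taken as the lowest concentration with no visible growth on agar.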

Proteus vulgaris [2] = experiment: Antibacterial activity against Proteus vulgaris MTCC 1771 after 24 hrs by twofold serial dilution method; type: functional; settings: MTCC 1771, 24 h; outline: as §1
[3] = tested on: Salmonella enterica subsp. enterica serovar Paratyphi B; experiment: Antibacterial activity against Salmonella paratyphi B after 24 hrs by twofold serial dilution method; type: functional
Outline: (§2)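 Broth microdilution in MHB following the standard bacterial reference method. Compound was dissolved in DMSO (2%) and serially diluted two-fold from 1000 to 15.62 µg/ml in 96-well plates, with an inoculum of about 10^4 CFU/ml. Streptomycin and ciprofloxacin were positive controls. After 24 h at 37 °C, 5 µl of broth was subcultured on MHA. MIC was the lowest concentration without visible growth on agar.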

[4] = tested on: Salmonella enterica subsp. enterica serovar Paratyphi B; experiment: Antibacterial activity against Salmonella paratyphi B at 10 ug/disc after 24 hrs by disc diffusion assay; type: functional; settings: read-out: IZ
Outline: (§3)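 Streptomycin positive-control discs at 10 μg/disc on Mueller Hinton agar, swabbed with bacteria grown 24 h at 37 °C in MHB and diluted to about 10^4 CFU/ml. Discs stood 30 min at room temperature, then plates were incubated 24 h at 37 °C. Inhibition zones were measured in mm; experiment repeated twice.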

Proteus vulgaris [5] = experiment: Antibacterial activity against Proteus vulgaris MTCC 1771 at 10 ug/disc after 24 hrs by disc diffusion assay; type: functional; settings: MTCC 1771, 24 h, read-out: IZ
Outline: (§4)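 Streptomycin positive-control discs (10 µg/disc) on Mueller Hinton agar swabbed with bacterial culture (about 10^4 CFU/ml). Discs stood 30 min at room temperature, then plates were incubated 24 h at 37 °C. Zones of inhibition were recorded in mm, and the experiment was repeated twice.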

Klebsiella pneumoniae [6] = experiment: Antibacterial activity against Klebsiella pneumoniae MTCC 109 at 10 ug/disc after 24 hrs by disc diffusion assay; type: functional; settings: MTCC 109, 24 h, read-out: IZ; outline: as §4
Staphylococcus aureus [7] = experiment: Antibacterial activity against Staphylococcus aureus MTCC 96 after 24 hrs by twofold serial dilution method; type: functional; settings: MTCC 96, 24 h; outline: as §1
Salmonella typhimurium [8] = experiment: Antibacterial activity against Salmonella Typhimurium MTCC 1251 after 24 hrs by two-fold serial dilution method; type: functional, Salmonella enterica subsp. enterica serovar Typhimurium; settings: Salmonella enterica, MTCC 1251, 24 h; outline: as §1
Staphylococcus aureus [9] = experiment: Antibacterial activity against methicillin-resistant Staphylococcus aureus at 10 ug/disc after 24 hrs by disc diffusion assay; type: functional; settings: read-out: IZ; outline: as §3
Klebsiella pneumoniae [10] = experiment: Antibacterial activity against Klebsiella pneumoniae MTCC 109 after 24 hrs by twofold serial dilution method; type: functional; settings: MTCC 109, 24 h; outline: as §1
Klebsiella aerogenes [11] = experiment: Antibacterial activity against Enterobacter aerogenes MTCC 111 after 24 hrs by twofold serial dilution method; type: functional; settings: MTCC 111, 24 h; outline: as §1
Staphylococcus aureus [12] = experiment: Antibacterial activity against Staphylococcus aureus MTCC 96 at 10 ug/disc after 24 hrs by disc diffusion assay; type: functional; settings: MTCC 96, 24 h, read-out: IZ; outline: as §4
Staphylococcus aureus [13] = experiment: Antibacterial activity against methicillin-resistant Staphylococcus aureus after 24 hrs by twofold serial dilution method; type: functional; outline: as §2
Micrococcus luteus [14] = experiment: Antibacterial activity against Micrococcus luteus at 10 ug/disc after 24 hrs by disc diffusion assay; type: functional; settings: read-out: IZ; outline: as §4
Klebsiella aerogenes [15] = experiment: Antibacterial activity against Enterobacter aerogenes MTCC 111 at 10 ug/disc after 24 hrs by disc diffusion assay; type: functional; settings: MTCC 111, 24 h, read-out: IZ; outline: as §4
Salmonella typhimurium [16] = experiment: Antibacterial activity against Salmonella Typhimurium MTCC 1251 at 10 ug/disc after 24 hrs by disc diffusion assay; type: functional, Salmonella enterica subsp. enterica serovar Typhimurium; settings: Salmonella enterica, MTCC 1251, 24 h; read-out: IZ; outline: as §4
[17] = Antifungal activity against Malassezia pachydermatis after 48 to 72 hrs by twofold serial dilution method; type: functional
Outline: (§5)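 Broth two-fold serial dilution, 1000 to 15.62 µg/ml, with compound dissolved in 2% DMSO, in 96-well plates. Filamentous fungal spores came from 10-day SDA slants at 28 °C, and yeast from SDB grown 48 h at 28 °C. Incubation was 48-72 h at 28 °C. MIC was the lowest concentration with no visible fungal growth.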

Botrytis cinerea [18] = experiment: Antifungal activity against Botrytis cinerea after 48 to 72 hrs by twofold serial dilution method; type: functional; outline: as §5
[19] = tested on: Salmonella enterica subsp. enterica serovar Paratyphi B; experiment: Antibacterial activity against Salmonella paratyphi B at 1000 ug/disc after 24 hrs by disc diffusion assay; type: functional; settings: read-out: IZ
Outline: (§6)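 Disc diffusion on Mueller Hinton agar. Bacteria were grown 24 h at 37 °C in MHB and diluted to about 10^4 CFU/ml, swabbed onto plates and dried 10 min. Discs were loaded at 1000 μg/disc and held 30 min at room temperature for diffusion. Solvent served as negative control. After 24 h at 37 °C, inhibition zones were read in mm; run twice.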

Staphylococcus aureus [20] = experiment: Antibacterial activity against Staphylococcus aureus MTCC 96 at 1000 ug/disc after 24 hrs by disc diffusion assay; type: functional; settings: MTCC 96, 24 h, read-out: IZ
Outline: (§7)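 Disc diffusion on Mueller Hinton agar. Cultures (about 10^4 CFU/ml) were swabbed on and dried 10 min. Discs loaded at 1000 µg/disc were left 30 min at room temperature for diffusion, with a solvent negative control. Plates were incubated 24 h at 37 °C. Inhibition zones were measured in mm, and the experiment was done twice.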

Salmonella typhimurium [21] = experiment: Ratio of ciprofloxacin MIC to compound MIC for Salmonella Typhimurium MTCC 1251; type: functional, Salmonella enterica subsp. enterica serovar Typhimurium
[22] = Antifungal activity against Malassezia pachydermatis at 1000 ug/disc after 48 hrs by disc diffusion assay; type: functional
Outline: (§8)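 Fungal disc diffusion with inoculum from SDA spores (filamentous) or SDB culture (yeast). Test cultures were swabbed on agar, and discs at 1000 µg/disc were left 30 min at room temperature, with a solvent negative control. Plates were incubated 48 h at 27 °C. Zone of inhibition was measured in mm, and the experiment was repeated twice.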

Botrytis cinerea [23] = experiment: Antifungal activity against Botrytis cinerea at 1000 ug/disc after 48 hrs by disc diffusion assay; type: functional; settings: read-out: IZ; outline: as §8
Staphylococcus aureus [24] = experiment: Ratio of ciprofloxacin MIC to compound MIC for methicillin-resistant Staphylococcus aureus; type: functional
Proteus vulgaris [25] = experiment: Antibacterial activity against Proteus vulgaris MTCC 1771 at 1000 ug/disc after 24 hrs by disc diffusion assay; type: functional; settings: MTCC 1771, 24 h, read-out: IZ; outline: as §7
Staphylococcus aureus [26] = experiment: Ratio of streptomycin MIC to compound MIC for methicillin-resistant Staphylococcus aureus; type: functional
Klebsiella pneumoniae [27] = experiment: Antibacterial activity against Klebsiella pneumoniae MTCC 109 at 1000 ug/disc after 24 hrs by disc diffusion assay; type: functional; settings: MTCC 109, 24 h, read-out: IZ; outline: as §7
Klebsiella aerogenes [28] = experiment: Antibacterial activity against Enterobacter aerogenes MTCC 111 at 1000 ug/disc after 24 hrs by disc diffusion assay; type: functional; settings: MTCC 111, 24 h, read-out: IZ; outline: as §7
Candida albicans [29] = experiment: Ratio of fluconazole MIC to compound MIC for Candida albicans MTCC 227; type: functional
Candida albicans [30] = experiment: Antifungal activity against Candida albicans MTCC 227 after 48 to 72 hrs by twofold serial dilution method; type: functional; outline: as §5
Salmonella typhimurium [31] = experiment: Antibacterial activity against Salmonella Typhimurium MTCC 1251 at 1000 ug/disc after 24 hrs by disc diffusion assay; type: functional, Salmonella enterica subsp. enterica serovar Typhimurium; settings: Salmonella enterica, MTCC 1251, 24 h; read-out: IZ; outline: as §7
Staphylococcus aureus [32] = experiment: Antibacterial activity against methicillin-resistant Staphylococcus aureus at 1000 ug/disc after 24 hrs by disc diffusion assay; type: functional; settings: read-out: IZ; outline: as §6
Micrococcus luteus [33] = experiment: Ratio of ciprofloxacin MIC to compound MIC for Micrococcus luteus; type: functional
Micrococcus luteus [34] = experiment: Antibacterial activity against Micrococcus luteus at 1000 ug/disc after 24 hrs by disc diffusion assay; type: functional; settings: read-out: IZ; outline: as §7
Candida albicans [35] = experiment: Antifungal activity against Candida albicans MTCC 227 at 1000 ug/disc after 48 hrs by disc diffusion assay; type: functional; settings: MTCC 227, 48 h, read-out: IZ; outline: as §8

Compound: CN[C@@H]1[C@H](O[C@H]2[C@H](O[C@H]3[C@H](O)[C@@H](O)[C@H](N=C(N)N)[C@@H](O)[C@@H]3N=C(N)N)O[C@@H](C)[C@]2(O)C=O)O[C@@H](CO)[C@H](O)[C@H]1O [STREPTOMYCIN]
- MIC (Micrococcus luteus [1]): 6.25 µg/mL (≈ 10.7 µM)
- MIC (Proteus vulgaris [2]): 6.25 µg/mL (≈ 10.7 µM)
- MIC [3]: inactive
- zone of inhibition at 10 µg/disc [4]: 17 mm
- zone of inhibition at 10 µg/disc (Proteus vulgaris [5]): 22 mm
- zone of inhibition at 10 µg/disc (Klebsiella pneumoniae [6]): 20 mm
- MIC (Staphylococcus aureus [7]): 6.25 µg/mL (≈ 10.7 µM)
- MIC (Salmonella typhimurium [8]): 30 µg/mL (≈ 51.6 µM)
- zone of inhibition at 10 µg/disc (Staphylococcus aureus [9]): 20 mm
- MIC (Klebsiella pneumoniae [10]): 6.25 µg/mL (≈ 10.7 µM)
- MIC (Klebsiella aerogenes [11]): 25 µg/mL (≈ 43 µM)
- zone of inhibition at 10 µg/disc (Staphylococcus aureus [12]): 16 mm
- MIC (Staphylococcus aureus [13]): > 100 µg/mL
- zone of inhibition at 10 µg/disc (Micrococcus luteus [14]): 23 mm
- zone of inhibition at 10 µg/disc (Klebsiella aerogenes [15]): 22 mm
- zone of inhibition at 10 µg/disc (Salmonella typhimurium [16]): 23 mm

Compound: CC(=O)N1C(=O)C2(C3=C(CN2C)C(=O)c2ccccc2C3=O)c2ccccc21 (stereo not drawn)
- MIC [17]: 15.6 µg/mL (≈ 41.9 µM)
- MIC (Botrytis cinerea [18]): 125 µg/mL (≈ 336 µM)
- zone of inhibition at 1000 µg/disc [19]: 28 mm
- zone of inhibition at 1000 µg/disc (Staphylococcus aureus [20]): 18 mm
- MIC (Micrococcus luteus [1]): 15.6 µg/mL (≈ 41.9 µM)
- Ratio (Salmonella typhimurium [21]): >6.4
- inhibition zone (IZ) [22]: 19 mm
- zone of inhibition at 1000 µg/disc (Botrytis cinerea [23]): 15 mm
- Ratio (Staphylococcus aureus [24]): >1.6
- MIC (Proteus vulgaris [2]): < 15.6 µg/mL
- zone of inhibition at 1000 µg/disc (Proteus vulgaris [25]): 26 mm
- Ratio (Staphylococcus aureus [26]): >1.6
- MIC [3]: < 15.6 µg/mL
- zone of inhibition at 1000 µg/disc (Klebsiella pneumoniae [27]): 24 mm
- zone of inhibition at 1000 µg/disc (Klebsiella aerogenes [28]): 21 mm
- Ratio (Candida albicans [29]): >3.2
- MIC (Candida albicans [30]): 31.2 µg/mL (≈ 83.9 µM)
- MIC (Staphylococcus aureus [7]): 31.2 µg/mL (≈ 83.9 µM)
- MIC (Salmonella typhimurium [8]): 15.6 µg/mL (≈ 41.9 µM)
- MIC (Klebsiella pneumoniae [10]): 15.6 µg/mL (≈ 41.9 µM)
- MIC (Klebsiella aerogenes [11]): 15.6 µg/mL (≈ 41.9 µM)
- zone of inhibition at 1000 µg/disc (Salmonella typhimurium [31]): 24 mm
- zone of inhibition at 1000 µg/disc (Staphylococcus aureus [32]): 16 mm
- Ratio (Micrococcus luteus [33]): >6.4
- MIC (Staphylococcus aureus [13]): 62.5 µg/mL (≈ 168 µM)
- zone of inhibition at 1000 µg/disc (Micrococcus luteus [34]): 22 mm
- zone of inhibition at 1000 µg/disc (Candida albicans [35]): 18 mm

Reference: ChEMBL document CHEMBL1955865, “Synthesis of novel spirooxindole derivatives by one pot multicomponent reaction and their antimicrobial activity” (2012)
